Laboratory results: ChEMBL document CHEMBL4184244, “Synthesis, kinetics and inhibition of Escherichia coli Heptosyltransferase I by monosaccharide analogues of Lipid A” (Bioorg Med Chem Lett, 2018)
The source made the active and inactive calls. No cut-off for these calls is given here.

T1: Lipopolysaccharide heptosyltransferase 1 (Escherichia coli (strain K12), UniProt P24173)
T1 sequence (P24173 whole entry): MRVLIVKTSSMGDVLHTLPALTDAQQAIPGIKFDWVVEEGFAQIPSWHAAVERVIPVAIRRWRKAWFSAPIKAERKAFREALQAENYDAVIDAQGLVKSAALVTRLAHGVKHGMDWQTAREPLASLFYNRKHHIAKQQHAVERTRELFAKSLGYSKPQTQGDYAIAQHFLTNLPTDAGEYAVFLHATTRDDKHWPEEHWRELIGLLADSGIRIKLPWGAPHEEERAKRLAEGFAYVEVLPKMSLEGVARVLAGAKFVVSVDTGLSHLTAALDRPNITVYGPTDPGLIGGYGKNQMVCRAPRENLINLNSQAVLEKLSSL

T2: Lipopolysaccharide heptosyltransferase 1 (Escherichia coli (strain K12)) (UniProt P24173)
T2 sequence (whole entry): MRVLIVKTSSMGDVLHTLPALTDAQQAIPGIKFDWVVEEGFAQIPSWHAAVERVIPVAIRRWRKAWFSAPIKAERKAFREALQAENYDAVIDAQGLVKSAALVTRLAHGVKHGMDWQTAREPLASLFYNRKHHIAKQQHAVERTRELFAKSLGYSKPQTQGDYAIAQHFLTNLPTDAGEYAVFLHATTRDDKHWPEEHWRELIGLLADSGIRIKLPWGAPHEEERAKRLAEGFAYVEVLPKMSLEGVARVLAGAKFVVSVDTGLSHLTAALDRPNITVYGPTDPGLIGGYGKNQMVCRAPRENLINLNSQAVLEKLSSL

B1: Lipopolysaccharide heptosyltransferase 1 (Escherichia coli (strain K12)), P24173 (protein)
chain: MRVLIVKTSSMGDVLHTLPALTDAQQAIPGIKFDWVVEEGFAQIPSWHAAVERVIPVAIRRWRKAWFSAPIKAERKAFREALQAENYDAVIDAQGLVKSAALVTRLAHGVKHGMDWQTAREPLASLFYNRKHHIAKQQHAVERTRELFAKSLGYSKPQTQGDYAIAQHFLTNLPTDAGEYAVFLHATTRDDKHWPEEHWRELIGLLADSGIRIKLPWGAPHEEERAKRLAEGFAYVEVLPKMSLEGVARVLAGAKFVVSVDTGLSHLTAALDRPNITVYGPTDPGLIGGYGKNQMVCRAPRENLINLNSQAVLEKLSSL

Tests used:
[1] = target: T1, Lipopolysaccharide heptosyltransferase 1; assay: Inhibition of Escherichia coli Heptosyltransferase I assessed as reduction in ADP release using ODLA and ADP-heptose substrates in presence of phospho(enol)pyruvate and NADH by pyruvate kinase and LDH based ADP/NADH coupling assay
[2] = target: T2, Lipopolysaccharide heptosyltransferase 1 (Escherichia coli (strain K12)); assay: Inhibition of Escherichia coli Heptosyltransferase I assessed as reduction in ADP release at 1 mM using ODLA and ADP-heptose substrates in presence of phospho(enol)pyruvate and NADH by pyruvate kinase and LDH based ADP/NADH coupling assay
[3] = target: T2, Lipopolysaccharide heptosyltransferase 1 (Escherichia coli (strain K12)); assay: Substrate activity at Escherichia coli Heptosyltransferase I assessed as ADP release at 100 uM using phospho(enol)pyruvate and NADH by pyruvate kinase and LDH based ADP/NADH coupling assay
Outline: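 Screening for acceptor-substrate (nucleophile) use by HepI. Each compound replaces the normal Kdo2-Lipid A-type acceptor. ADP-heptose is the heptose donor. Free glucose and galactose and their α- and β-methyl glycosides were screened the same way before the synthesized compounds.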

[4] = compound: CCCC/C=C/CO[C@@H]1O[C@H](CO)[C@@H](O)[C@H](O)[C@H]1O; assay: (§1) Noncompetitive mixed type inhibition of Escherichia coli Heptosyltransferase I assessed as reduction in ADP release by measuring ADP-heptose Km at 100 uM using ODLA and ADP-heptose substrates in presence of phospho(enol)pyruvate and NADH by pyruvate kinase and LDH dependent ADP/NADH coupling assay based Lineweaver-Burk plot
[5] = compound: CCCC/C=C/CO[C@@H]1O[C@H](CO)[C@@H](O)[C@H](O)[C@H]1O; assay: as §1, with “Noncompetitive” for “Noncompetitive mixed type”, “measuring ODLA” for “measuring ADP-heptose”, “at 10” for “at 100”
[6] = compound: CCCC/C=C/CO[C@@H]1O[C@H](CO)[C@@H](O)[C@H](O)[C@H]1O; assay: as §1, with “Noncompetitive” for “Noncompetitive mixed type”, “measuring ODLA” for “measuring ADP-heptose”
[7] = compound: CCCC/C=C/CO[C@@H]1O[C@H](CO)[C@@H](O)[C@H](O)[C@H]1O; assay: as §1, with “Kcat” for “Km”, “10” for “100”
[8] = compound: CCCC/C=C/CO[C@@H]1O[C@H](CO)[C@@H](O)[C@H](O)[C@H]1O; assay: as §1, with “Noncompetitive” for “Noncompetitive mixed type”, “ODLA Kcat” for “ADP-heptose Km”, “10” for “100”
[9] = compound: CCCC/C=C/CO[C@@H]1O[C@H](CO)[C@@H](O)[C@H](O)[C@H]1O; assay: as §1, with “Noncompetitive” for “Noncompetitive mixed type”, “measuring ODLA” for “measuring ADP-heptose”, “at 1000” for “at 100”
[10] = compound: CCCC/C=C/CO[C@@H]1O[C@H](CO)[C@@H](O)[C@H](O)[C@H]1O; assay: as §1, with “Kcat” for “Km”, “1000” for “100”
[11] = compound: CCCC/C=C/CO[C@@H]1O[C@H](CO)[C@@H](O)[C@H](O)[C@H]1O; assay: as §1, with “1000” for “100”
[12] = compound: CCCC/C=C/CO[C@@H]1O[C@H](CO)[C@@H](O)[C@H](O)[C@H]1O; assay: as §1, with “Noncompetitive” for “Noncompetitive mixed type”, “ODLA Kcat” for “ADP-heptose Km”
[13] = compound: CCCC/C=C/CO[C@@H]1O[C@H](CO)[C@@H](O)[C@H](O)[C@H]1O; assay: as §1, with “10” for “100”
[14] = compound: CCCC/C=C/CO[C@@H]1O[C@H](CO)[C@@H](O)[C@H](O)[C@H]1O; assay: as §1, with “Noncompetitive” for “Noncompetitive mixed type”, “ODLA Kcat” for “ADP-heptose Km”, “1000” for “100”
[15] = compound: CCCC/C=C/CO[C@@H]1O[C@H](CO)[C@@H](O)[C@H](O)[C@H]1O; assay: as §1, with “Kcat” for “Km”

Row | Molecule | Ki [1] [µM] | inhibition [2] | Activity [3] | also measured
1 | C=CCO[C@@H]1O[C@H](CO)[C@@H](O)[C@H](O)[C@H]1O | 650 | 19.6% | inactive | –
2 | CCCCCC/C=C/CO[C@H]1O[C@H](CO)[C@H](O)[C@H](O)[C@H]1O | – | 8.8% | inactive | –
3 | CCCCCCCC/C=C/CO[C@@H]1O[C@H](CO)[C@@H](O)[C@H](O)[C@H]1O | 520 | 23.4% | inactive | –
4 | CCCCCCCC/C=C/CO[C@H]1O[C@H](CO)[C@@H](O)[C@H](O)[C@H]1O | – | inactive | inactive | –
5 | C=CCO[C@@H]1O[C@H](CO)[C@H](O)[C@H](O)[C@H]1O | – | 10% | inactive | –
6 | CCCCCCCC/C=C/CO[C@@H]1O[C@H](CO)[C@H](O)[C@H](O)[C@H]1O | – | 5% | inactive | –
7 | CO[C@H]1O[C@H](CO)[C@H](O)[C@H](O)[C@H]1O | – | 8.8% | inactive | –
8 | CCCCCCCC/C=C/CO[C@H]1O[C@H](CO)[C@H](O)[C@H](O)[C@H]1O | – | inactive | inactive | –
9 | CCCCCCCCO[C@@H]1O[C@H](CO)[C@@H](O)[C@H](O)[C@H]1O | – | 8.3% | inactive | –
10 | CCCCC/C=C/CO[C@@H]1O[C@H](CO)[C@H](O)[C@H](O)[C@H]1O | – | 7.8% | inactive | –
11 | CCCC/C=C/CO[C@@H]1O[C@H](CO)[C@@H](O)[C@H](O)[C@H]1O | 340 | 29.7% | inactive | –
12 | CO[C@H]1O[C@H](CO)[C@@H](O)[C@H](O)[C@H]1O | 370 | 27.8% | inactive | –
13 | OC[C@H]1OC(O)[C@H](O)[C@@H](O)[C@@H]1O (stereo partly specified) [DEXTROSE] | 280 | – | inactive | –
14 | CCCCC/C=C/CO[C@@H]1O[C@H](CO)[C@@H](O)[C@H](O)[C@H]1O | – | 11.9% | inactive | –
15 | O=C[C@H](O)[C@@H](O)[C@@H](O)[C@H](O)CO [GALACTOSE] | 500 | 28.5% | inactive | –
16 | CCCCCC/C=C/CO[C@@H]1O[C@H](CO)[C@@H](O)[C@H](O)[C@H]1O | – | 4.2% | inactive | –
17 | CCCCCC/C=C/CO[C@H]1O[C@H](CO)[C@@H](O)[C@H](O)[C@H]1O | – | 16.7% | inactive | –
18 | CCCCCC/C=C/CO[C@@H]1O[C@H](CO)[C@H](O)[C@H](O)[C@H]1O | – | 6.3% | inactive | –
19 | CO[C@@H]1O[C@H](CO)[C@H](O)[C@H](O)[C@H]1O | – | 7% | inactive | –
20 | CCCC/C=C/CO[C@@H]1O[C@H](CO)[C@H](O)[C@H](O)[C@H]1O | 570 | 22.6% | inactive | –
21 | CO[C@@H]1O[C@H](CO)[C@@H](O)[C@H](O)[C@H]1O | 680 | 19.5% | inactive | –
22 | B1 | – | – | – | Km [4]: 135 µM; Km [5]: 114 µM; Km [6]: 108 µM; kcat [7]: 2.8 s⁻¹; kcat [8]: 1.4 s⁻¹; Km [9]: 65 µM; kcat [10]: 0.76 s⁻¹; Km [11]: 38 µM; kcat [12]: 1.3 s⁻¹; Km [13]: 277 µM; kcat [14]: 0.9 s⁻¹; kcat [15]: 1.6 s⁻¹
